Measurements: ChEMBL document CHEMBL1955842, “Substituent effects on P2-cyclopentyltetrahydrofuranyl urethanes: design, synthesis, and X-ray studies of potent HIV-1 protease inhibitors” (Bioorg Med Chem Lett, 2012)

How the values were obtained:
[1] = test system: Human immunodeficiency virus 1; experiment: Antiviral activity against HIV1 […] infected in human MT2 cells by MTT assay; type: functional, organism-based; settings: Human immunodeficiency virus 1, MT2
How it was run: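 MT-2 human T-lymphoid cells (2 × 10^3) infected with 100 TCID50 of HIV-1LAI and cultured with inhibitor present. IC50 read out by MTT assay.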

[2] = molecular target: Protease (Human immunodeficiency virus 1, UniProt Q9YQ12); experiment: Inhibition of HIV1 protease using hexapeptide Ac-Thr-Ile-Nle-Nle-Gln-Arg-NH2 as substrate by fluorimetric assay
Sequence of Protease (Q9YQ12 whole entry): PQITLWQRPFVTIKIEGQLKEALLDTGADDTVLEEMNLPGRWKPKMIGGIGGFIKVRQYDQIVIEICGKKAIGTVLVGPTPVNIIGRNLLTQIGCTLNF

[3] = test system: Human immunodeficiency virus 1; experiment: Antiviral activity against HIV1 MDR/C harboring protease L10I, I15V, K20R, L24I, M36I, M46L, I54V, I62V, L63P, K70Q, V82A, and L89 mutant infected in PHA-PBM cells assessed as inhibition of p24 Gag protein production; type: functional, organism-based; settings: Human immunodeficiency virus 1, MDR/C, PBMC
How it was run: (§1)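 EC50 measured against each isolate. Assays run in duplicate. Values are means (±1 standard deviation) from two or three independent experiments. Fold-change for each isolate is its EC50 relative to the EC50 for wild-type HIV-1ERS104pre.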

[4] = test system: Human immunodeficiency virus 1; experiment: Antiviral activity against HIV1 MDR/G harboring protease L10I, V11I, T12E, I15V, L19I, R41K, M46L, L63P, A71T, V82A, and L90M mutant infected in PHA-PBM cells assessed as inhibition of p24 Gag protein production; type: functional, organism-based; settings: Human immunodeficiency virus 1, MDR/G, PBMC; how it was run: as §1
[5] = test system: Human immunodeficiency virus 1; experiment: Antiviral activity against HIV1 MDR/B harboring protease L10I, K14R, L33I, M36I, M46I, F53I, K55R, I62V, L63P, A71V, G73S, V82A, L90M, I93L mutant infected in PHA-PBM cells assessed as inhibition of p24 Gag protein production; type: functional, organism-based; settings: Human immunodeficiency virus 1, MDR/B, PBMC; how it was run: as §1
[6] = test system: Human immunodeficiency virus 1; experiment: Antiviral activity against HIV1 MDR/TM harboring protease L10I, K14R, R41K, M46L, I54V, L63P, A71V, V82A, L90M, I93L mutant infected in PHA-PBM cells assessed as inhibition of p24 Gag protein production; type: functional, organism-based; settings: Human immunodeficiency virus 1, MDR/TM, PBMC; how it was run: as §1
[7] = test system: Human immunodeficiency virus 1; experiment: Ratio of EC50 for HIV1 MDR/B harboring protease L10I, K14R, L33I, M36I, M46I, F53I, K55R, I62V, L63P, A71V, G73S, V82A, L90M, I93L mutant to EC50 for HIV1 ERS104 harboring wild type protease; type: functional
How it was run: (§2)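 Fold-change: EC50 against each multidrug-resistant HIV-1 isolate divided by EC50 against wild-type HIV-1ERS104pre. Assays run in duplicate; values are means (±1 standard deviation) from two or three independent experiments.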

[8] = test system: Human immunodeficiency virus 1; experiment: Ratio of EC50 for HIV1 MDR/TM harboring protease L10I, K14R, R41K, M46L, I54V, L63P, A71V, V82A, L90M, I93L mutant to EC50 for HIV1 ERS104 harboring wild type protease; type: functional; how it was run: as §2
[9] = test system: Human immunodeficiency virus 1; experiment: Antiviral activity against wild type HIV1 ERS104 infected in PHA-PBM cells assessed as inhibition of p24 Gag protein production; type: functional, organism-based; settings: Human immunodeficiency virus 1, ERS104, PBMC; how it was run: as §1
[10] = test system: Human immunodeficiency virus 1; experiment: Ratio of EC50 for HIV1 MDR/G harboring protease L10I, V11I, T12E, I15V, L19I, R41K, M46L, L63P, A71T, V82A, and L90M mutant to EC50 for HIV1 ERS104 harboring wild type protease; type: functional; how it was run: as §2
[11] = test system: Human immunodeficiency virus 1; experiment: Ratio of EC50 for HIV1 MDR/C harboring protease L10I, I15V, K20R, L24I, M36I, M46L, I54V, I62V, L63P, K70Q, V82A, and L89 mutant to EC50 for HIV1 ERS104 harboring wild type protease; type: functional; how it was run: as §2

| Structure (SMILES) | IC50 [1] | Ki [2] | EC50 [3] | EC50 [4] | EC50 [5] | EC50 [6] | Ratio EC50 [7] | Ratio EC50 [8] | EC50 [9] | Ratio EC50 [10] | Ratio EC50 [11] |
| --- | --- | --- | --- | --- | --- | --- | --- | --- | --- | --- | --- |
| COc1ccc(S(=O)(=O)N(CC(C)C)C[C@@H](O)[C@H](Cc2ccccc2)NC(=O)O[C@@H]2C[C@@H]3[C@H](NC(C)=O)CO[C@@H]3C2)cc1 | 25 nM | 0.0074 nM |  |  |  |  |  |  |  |  |  |
| COc1ccc(S(=O)(=O)N(CC(C)C)C[C@@H](O)[C@H](Cc2ccccc2)NC(=O)O[C@@H]2C[C@@H]3[C@@H](OC(=O)N(C)C)CO[C@@H]3C2)cc1 | 4.7 nM | 0.02 nM |  |  |  |  |  |  |  |  |  |
| CC(C)CN(C[C@@H](O)[C@H](Cc1ccccc1)NC(=O)O[C@H]1CO[C@H]2OCC[C@H]21)S(=O)(=O)c1ccc(N)cc1 |  |  | 11 nM | 11 nM | 19 nM | 28 nM |  |  |  |  |  |
| COC(=O)N[C@@H]1CO[C@@H]2C[C@H](OC(=O)N[C@@H](Cc3ccccc3)[C@H](O)CN(CC(C)C)S(=O)(=O)c3ccc(OC)cc3)C[C@H]12 | 1.6 nM |  | 30 nM | 39 nM | 75 nM | 74 nM | 3 | 3 | 29 nM | 1 | 1 |
| COc1ccc(S(=O)(=O)N(CC(C)C)C[C@@H](O)[C@H](Cc2ccccc2)NC(=O)O[C@@H]2C[C@@H]3[C@H](NS(C)(=O)=O)CO[C@@H]3C2)cc1 | 28 nM | 0.032 nM |  |  |  |  |  |  |  |  |  |
| COc1ccc(S(=O)(=O)N(CC(C)C)C[C@@H](O)[C@H](Cc2ccccc2)NC(=O)O[C@@H]2C[C@@H]3[C@@H](NS(C)(=O)=O)CO[C@@H]3C2)cc1 | 50 nM | 0.18 nM |  |  |  |  |  |  |  |  |  |
| COC(=O)N[C@H]1CO[C@@H]2C[C@H](OC(=O)N[C@@H](Cc3ccccc3)[C@H](O)CN(CC(C)C)S(=O)(=O)c3ccc(OC)cc3)C[C@H]12 | 4.6 nM | 0.004 nM | 15 nM | 20 nM | 18 nM | 24 nM | 6 | 8 | 3 nM | 7 | 5 |
| COc1ccc(S(=O)(=O)N(CC(C)C)C[C@@H](O)[C@H](Cc2ccccc2)NC(=O)O[C@@H]2C[C@@H]3[C@@H](NC(C)=O)CO[C@@H]3C2)cc1 | 31 nM | 0.0075 nM |  |  |  |  |  |  |  |  |  |
